Test results published in ChEMBL document CHEMBL1130112, “H3-receptor antagonists: synthesis and structure-activity relationships of para- and meta-substituted 4(5)-phenyl-2-[[2-[4(5)-imidazolyl]ethyl]thio]imidazoles” (J Med Chem, 1997).
Active and inactive are the calls of the source. The calls are words filed in the database; no cut-off is given here.

Experiments:
[1] = dissociation constant corresponding to the 4(5)-alkylimidazole; assay type: ADME; conditions: read-out: pKa,1
In short: (§1)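 pH-metric titration at 25.0 ± 0.1 °C with 0.15 M KCl, samples 0.5–4 mM; for poorly water-soluble compounds, values from 15–60 wt % methanol/water with Yasuda–Shedlovsky extrapolation; refined by nonlinear least squares.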

[2] = dissociation constant corresponding to the 4(5)-phenyl-2-thiomidazole; assay type: ADME; conditions: read-out: pKa,2; in short: as §1
Histamine H3 receptor [3] = molecular target: Histamine H3 receptor (Rattus norvegicus, UniProt Q9QYN8); assay: Inhibition of [3H]NAMHA binding to rat brain membrane histamine H3-receptor
Histamine H3 receptor [4] = molecular target: Histamine H3 receptor (Cavia porcellus, UniProt Q9JI35); assay: Histamine H3-antagonist potency on electrically stimulated guinea pig ileum; assay type: functional, tissue-based; conditions: read-out: pA2 (converted)
In short: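 Guinea pig (350–550 g) terminal ileum under 1 g load in Krebs Henseleit, 37 °C, O₂ 95%:CO₂ 5%, equilibrated ≥60 min; transmural stimulation (0.1 Hz, 1 ms, submax voltage). Compounds up to 10⁻⁶ M, 30 min, then cumulative (R)-α-methylhistamine (10⁻⁹–10⁻⁶ M) inhibiting twitch, recorded isometrically. pA₂ by Schild regression; mean ± SEM of 10–12 observations.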

[5] = LogP of the free base (neutral species).; assay type: physicochemical; conditions: octanol/water
In short: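 pH-metric method: octanol/water titrations with Bjerrum plots, 0.15 M KCl ionic strength, 25.0 ± 0.1 °C, samples 0.5–4 mM; constants refined by nonlinear least squares.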

[6] = molecular target: Histamine H3 receptor (Cavia porcellus) (UniProt Q9JI35); assay: Compound was tested for H3-antagonist potency on electrically stimulated guinea pig ileum; Unsurmountable antagonism at concentration > 10^-7 M; assay type: functional, tissue-based
Chain of Histamine H3 receptor (Cavia porcellus) (Q9JI35 whole entry): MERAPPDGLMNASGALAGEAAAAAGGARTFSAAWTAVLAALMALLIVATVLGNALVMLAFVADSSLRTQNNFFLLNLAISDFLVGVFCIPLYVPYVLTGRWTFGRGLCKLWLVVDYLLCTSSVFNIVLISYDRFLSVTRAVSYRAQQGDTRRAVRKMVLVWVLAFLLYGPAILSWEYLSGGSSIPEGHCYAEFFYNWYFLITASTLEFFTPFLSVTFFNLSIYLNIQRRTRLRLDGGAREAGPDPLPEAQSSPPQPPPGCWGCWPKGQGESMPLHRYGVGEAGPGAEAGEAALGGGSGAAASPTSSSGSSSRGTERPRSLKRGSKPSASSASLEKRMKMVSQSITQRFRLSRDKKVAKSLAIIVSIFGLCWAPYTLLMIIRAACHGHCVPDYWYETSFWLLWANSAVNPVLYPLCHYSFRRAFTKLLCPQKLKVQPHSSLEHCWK

Chain of Histamine H3 receptor (Rattus norvegicus, UniProt Q9QYN8) (Q9QYN8 whole entry): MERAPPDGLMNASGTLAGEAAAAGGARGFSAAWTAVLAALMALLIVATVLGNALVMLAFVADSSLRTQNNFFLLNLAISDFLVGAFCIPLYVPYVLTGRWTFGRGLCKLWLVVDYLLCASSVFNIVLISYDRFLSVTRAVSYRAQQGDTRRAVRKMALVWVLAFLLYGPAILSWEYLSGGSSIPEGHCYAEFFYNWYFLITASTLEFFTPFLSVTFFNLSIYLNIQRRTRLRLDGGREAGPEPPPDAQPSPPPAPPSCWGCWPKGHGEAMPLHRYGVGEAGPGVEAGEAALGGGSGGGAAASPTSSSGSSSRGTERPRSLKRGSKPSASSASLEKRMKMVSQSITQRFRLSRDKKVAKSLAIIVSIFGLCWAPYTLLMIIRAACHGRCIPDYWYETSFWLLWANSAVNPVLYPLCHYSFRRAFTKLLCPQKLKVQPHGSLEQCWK
Chain of Histamine H3 receptor (Cavia porcellus, UniProt Q9JI35) (Q9JI35 whole entry): as the sequence (Q9JI35 whole entry) above

Row | SMILES | pKa [1] | pKa [2] | Ki (Histamine H3 receptor [3]) [nM] | Kb (Histamine H3 receptor [4]) [nM] | logP [5] | pA2 [6]
1 | O=[N+]([O-])c1cccc(-c2c[nH]c(SCCc3c[nH]cn3)n2)c1 | 3.21 | 6.89 | 30.9 | 3.47 | 2.43 | 
2 | NC(=O)c1ccc(-c2c[nH]c(SCCc3c[nH]cn3)n2)cc1 | 3.63 | 7.07 | 28.2 | 117 | 1.4 | 
3 | Brc1cccc(-c2cnc(SCCc3c[nH]cn3)[nH]2)c1 | 3.9 | 7.08 | 14.1 | 7.76 | 3.76 | 
4 | NC(=O)c1cccc(-c2cnc(SCCc3c[nH]cn3)[nH]2)c1 | 4.01 | 7.05 | 16.2 | 145 | 1.61 | 
5 | Clc1ccc(-c2c[nH]c(SCCc3c[nH]cn3)n2)cc1 | 4.12 | 7.1 | 35.5 | 1.35 | 3.66 | 
6 | c1ccc(-c2cnc(SCCc3c[nH]cn3)[nH]2)cc1 | 4.28 | 7.07 | 14.1 | 6.46 | 2.62 | 

More lines, now with the values ahead:

Row | pKa [1] | pKa [2] | Ki (Histamine H3 receptor [3]) [nM] | Kb (Histamine H3 receptor [4]) [nM] | logP [5] | pA2 [6] | SMILES
7 | 3.13 | 6.94 | 52.5 | 16.2 | 2.75 |  | O=[N+]([O-])c1ccc(-c2cnc(SCCc3c[nH]cn3)[nH]2)cc1
8 | 3.84 | 6.93 | 2.95 | 50.1 | 3.72 |  | O=S(=O)(Oc1ccc(-c2cnc(SCCc3c[nH]cn3)[nH]2)cc1)c1ccccc1
9 | 4.3 | 7.06 |  | 148 | 4.11 |  | CCCCOc1ccc(-c2cnc(SCCc3c[nH]cn3)[nH]2)cc1
10 |  |  | 29.5 | 52.5 |  |  | CN(C)c1ccc(-c2c[nH]c(SCCc3c[nH]cn3)n2)cc1
11 | 4.04 | 7.04 | 9.33 |  | 3.7 | inactive | CCCOc1cccc(-c2c[nH]c(SCCc3c[nH]cn3)n2)c1
12 | 4.34 | 7.03 | 39.8 |  | 4.09 | inactive | CCCc1ccc(-c2c[nH]c(SCCc3c[nH]cn3)n2)cc1
